Experimental data: ChEMBL document CHEMBL1817593, “C5'-Alkyl Substitution Effects on Digitoxigenin α-l-Glycoside Cancer Cytotoxicity” (ACS Med Chem Lett, 2011)
Activity calls are given as the source filed them. The rule behind the calls is not given here.

Legend:
[1] = test system: NCI-H460; assay: Cytotoxicity against human NCI-H460 cells assessed as cell death in serum free medium at 100 nM after 12 hrs by Hoechst 33342/propidium iodide staining based fluorescence microscopy; assay type: functional
In short: (§1)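 NCI-H460 human lung cancer cells exposed 12 h to 10 nM–10 μM drug, including a 50 nM single-concentration test. Nuclei were stained with Hoechst 33342 and necrotic cells with propidium iodide. Apoptotic cells were scored by condensed or fragmented blue nuclei and necrotic cells by red PI staining. Total cell death (apoptosis plus necrosis) was recorded; N = 6.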

[2] = test system: SF-539; assay: Cytotoxicity against human SF539 cells after 48 hrs by sulforhodamine B assay; assay type: functional; settings: SF-539, 48 h
[3] = test system: NCI-H460; assay: Cytotoxicity against human NCI-H460 cells assessed as cell death in serum free medium at 10 nM after 12 hrs by Hoechst 33342/propidium iodide staining based fluorescence microscopy; assay type: functional; in short: as §1
[4] = test system: HCC 2998; assay: Cytotoxicity against human HCC2998 cells after 48 hrs by sulforhodamine B assay; assay type: functional; settings: HCC 2998, 48 h
[5] = test system: OVCAR-5; assay: Cytotoxicity against human OVCAR5 cells after 48 hrs by sulforhodamine B assay; assay type: functional; settings: OVCAR-5, 48 h
[6] = test system: NCI/ADR-RES; assay: Cytotoxicity against human NCI/ADR-RES cells after 48 hrs by sulforhodamine B assay; assay type: functional
[7] = test system: SK-MEL-2; assay: Cytotoxicity against human SK-MEL-2 cells after 48 hrs by sulforhodamine B assay; assay type: functional
[8] = test system: K562; assay: Cytotoxicity against human K562 cells after 48 hrs by sulforhodamine B assay; assay type: functional; settings: K562, 48 h
[9] = test system: RXF 393; assay: Cytotoxicity against human RXF393 cells after 48 hrs by sulforhodamine B assay; assay type: functional; settings: RXF 393, 48 h
[10] = test system: NCI-H460; assay: Induction of apoptosis in human NCI-H460 cells in serum free medium after 12 hrs by Hoechst 33342/propidium iodide staining based fluorescence microscopy; assay type: functional, cell-based
In short: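 NCI-H460 cells treated for 12 h at 10 nM to 10 μM. Total cell death (apoptosis plus necrosis) scored by Hoechst 33342/propidium iodide staining, with N = 6 and two-way ANOVA. IC50 obtained by nonlinear regression. Table values are the mean of three independent experiments with duplicate determinations.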

[11] = test system: NCI-H460; assay: Cytotoxicity against human NCI-H460 cells assessed as cell death in serum free medium at 500 nM after 12 hrs by Hoechst 33342/propidium iodide staining based fluorescence microscopy; assay type: functional; in short: as §1
[12] = test system: U-251; assay: Cytotoxicity against human U251 cells after 48 hrs by sulforhodamine B assay; assay type: functional; settings: U-251, 48 h
[13] = test system: MDA-MB-435; assay: Cytotoxicity against human MDA-MB-435 breast cancer cells after 48 hrs by sulforhodamine B assay; assay type: functional; settings: MDA-MB-435, 48 h
[14] = test system: NCI-H460; assay: Cytotoxicity against human NCI-H460 cells assessed as cell death in serum free medium at 1000 nM after 12 hrs by Hoechst 33342/propidium iodide staining based fluorescence microscopy; assay type: functional; in short: as §1
[15] = test system: NCI-H460; assay: Cytotoxicity against human NCI-H460 cells assessed as cell viability at 500 nM after 48 hrs by MTT assay; assay type: functional; settings: NCI-H460, 48 h, read-out: Activity
In short: (§2)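 Viability of NCI-H460 cells was measured by MTT (mitochondrial enzymatic activity) after 48 h exposure, within a dose series spanning 1 nM–10 μM. N = 9, analysed by two-way ANOVA.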

[16] = test system: IGROV-1; assay: Cytotoxicity against human IGROV1 cells after 48 hrs by sulforhodamine B assay; assay type: functional; settings: IGROV-1, 48 h
[17] = test system: NCI-H460; assay: Cytotoxicity against human NCI-H460 cells assessed as cell viability at 10 nM after 48 hrs by MTT assay; assay type: functional; settings: NCI-H460, 48 h, read-out: Activity; in short: as §2
[18] = test system: NCI-H460; assay: Cytotoxicity against human NCI-H460 cells assessed as cell viability at 25 nM after 48 hrs by MTT assay; assay type: functional; settings: NCI-H460, 48 h, read-out: Activity; in short: as §2
[19] = test system: NCI-H460; assay: Cytotoxicity against human NCI-H460 cells assessed as cell death in serum free medium at 25 nM after 12 hrs by Hoechst 33342/propidium iodide staining based fluorescence microscopy; assay type: functional; in short: as §1
[20] = test system: OVCAR-8; assay: Cytotoxicity against human OVCAR8 cells after 48 hrs by sulforhodamine B assay; assay type: functional; settings: OVCAR-8, 48 h
[21] = test system: NCI-H460; assay: Cytotoxicity against human NCI-H460 cells assessed as cell death in serum free medium at 50 nM after 12 hrs by Hoechst 33342/propidium iodide staining based fluorescence microscopy; assay type: functional; in short: as §1
[22] = test system: NCI-H460; assay: Cytotoxicity against human NCI-H460 cells assessed as cell viability at 50 nM after 48 hrs by MTT assay; assay type: functional; settings: NCI-H460, 48 h, read-out: Activity; in short: as §2
[23] = test system: NCI-H460; assay: Cytotoxicity against human NCI-H460 cells assessed as cell death in serum free medium at 250 nM after 12 hrs by Hoechst 33342/propidium iodide staining based fluorescence microscopy; assay type: functional; in short: as §1
[24] = test system: NCI-H460; assay: Growth inhibition of human NCI-H460 cells after 48 hrs by MTT assay; assay type: functional
In short: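 NCI-H460 viability measured by MTT (mitochondrial enzymatic activity) after 48 h exposure at 1 nM to 10 μM. GI50 derived from dose-response curves, with N = 9 and two-way ANOVA. Values are the mean of three independent experiments with duplicate determinations.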

[25] = test system: NCI-H460; assay: Cytotoxicity against human NCI-H460 cells assessed as cell viability at 100 nM after 48 hrs by MTT assay; assay type: functional; settings: NCI-H460, 48 h, read-out: Activity; in short: as §2
[26] = test system: BT-549; assay: Cytotoxicity against human BT549 cells after 48 hrs by sulforhodamine B assay; assay type: functional; settings: BT-549, 48 h
[27] = test system: NCI-H460; assay: Induction of apoptosis in human NCI-H460 cells in serum free medium at 50 nM after 12 hrs by Hoechst 33342/propidium iodide staining based fluorescence microscopy; assay type: functional
In short: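 NCI-H460 cells exposed to a single 50 nM concentration for 12 h. Cells stained with Hoechst 33342 and propidium iodide. Blue cells with condensed or fragmented nuclei were scored as apoptotic and red, ruptured cells as necrotic. Result given as % apoptotic cell death; N = 6, one-way ANOVA.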

[28] = test system: CAKI-1; assay: Cytotoxicity against human Caki1 cells after 48 hrs by sulforhodamine B assay; assay type: functional; settings: CAKI-1, 48 h
[29] = test system: NCI-H460; assay: Cytotoxicity against human NCI-H460 cells assessed as cell viability after 48 hrs by MTT assay; assay type: functional; settings: NCI-H460, 48 h
In short: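 NCI-H460 cells were exposed to drug for 48 h, and viability was read by MTT as mitochondrial enzymatic activity. GI50 was derived from dose-response curves (1 nM–10 μM). Values are from three independent experiments with duplicate determinations, given with standard error of the mean.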

[30] = test system: HCT-116; assay: Cytotoxicity against human HCT116 cells after 48 hrs by sulforhodamine B assay; assay type: functional
[31] = test system: NCI-H460; assay: Cytotoxicity against human NCI-H460 cells assessed as cell viability at 1 nM after 48 hrs by MTT assay; assay type: functional; settings: NCI-H460, 48 h, read-out: Activity; in short: as §2
[32] = test system: NCI-H460; assay: Cytotoxicity against human NCI-H460 cells assessed as cell death in serum free medium at 10000 nM after 12 hrs by Hoechst 33342/propidium iodide staining based fluorescence microscopy; assay type: functional; in short: as §1
[33] = test system: CCRF-CEM; assay: Cytotoxicity against human CCRF-CEM cells after 48 hrs by sulforhodamine B assay; assay type: functional
[34] = test system: NCI-H460; assay: Cytotoxicity against human NCI-H460 cells assessed as cell death in serum free medium at 75 nM after 12 hrs by Hoechst 33342/propidium iodide staining based fluorescence microscopy; assay type: functional; in short: as §1
[35] = test system: NCI-H460; assay: Cytotoxicity against human NCI-H460 cells assessed as cell viability at 1000 nM after 48 hrs by MTT assay; assay type: functional; settings: NCI-H460, 48 h, read-out: Activity; in short: as §2
[36] = test system: HL-60(TB); assay: Cytotoxicity against human HL-60(TB) cells after 48 hrs by sulforhodamine B assay; assay type: functional; settings: HL-60, 48 h
[37] = test system: NCI-H460; assay: Ratio of digitoxin IC50 to compound IC50 for human NCI-H460 cells after 12 hrs by Hoechst 33342/propidium iodide staining based fluorescence microscopy; assay type: functional
[38] = test system: T47D; assay: Cytotoxicity against human T47D cells after 48 hrs by sulforhodamine B assay; assay type: functional

SMILES: C[C@@H]1O[C@@H](O[C@H]2CC[C@@]3(C)[C@H](CC[C@@H]4[C@@H]3CC[C@]3(C)[C@@H](C5=CC(=O)OC5)CC[C@]43O)C2)CC[C@H]1O [RAMNODIGIN]
- Activity [1]: 98.61%
- GI50 [2]: 7.8 nM
- Activity [3]: 18.12%
- GI50 [4]: 16.5 nM
- GI50 [5]: 17.4 nM
- GI50 [6]: 4.12 nM
- GI50 [7]: inactive
- GI50 [8]: 19.5 nM
- GI50 [9]: 1.22 nM
- Activity [10]: Dose-dependent effect
- IC50 ([10]; NCI-H460, 12 h): 51.7 nM
- Activity [11]: 100%
- GI50 [12]: 12.7 nM
- GI50 [13]: 21 nM
- Activity [14]: 100%
- viability at 0.5 µM [15]: 3.69%
- GI50 [16]: 5.23 nM
- viability at 0.01 µM [17]: 13.9%
- viability at 0.025 µM [18]: 7.14%
- Activity [19]: 22.09%
- GI50 [20]: 2.5 nM
- Activity [21]: 52.04%
- viability at 0.05 µM [22]: 6.18%
- Activity [23]: 100%
- GI50 [24]: Dose-dependent effect
- GI50 ([24]; NCI-H460, 48 h): 2 nM
- viability at 0.1 µM [25]: 5%
- GI50 [26]: 2.41 nM
- Activity [27]: 42.463%
- GI50 [28]: 3.32 nM
- GI50 [29]: 1.93 nM
- GI50 [30]: inactive
- viability at 0.001 µM [31]: 77%
- Activity [32]: 100%
- GI50 [33]: 8.49 nM
- Activity [34]: 77.04%
- viability at 1 µM [35]: 3.25%
- GI50 [36]: 2.96 nM
- Ratio IC50 [37]: 4
- GI50 [38]: 20.6 nM
